# Screening results: PubChem, several laboratories
# MC4R antag cAMP: human MC4R antagonism in cAMP assay; inhibition, % at 6.5 µM; 0.48% of 360,000 active; MC4R-expressing cells, MTII-stimulated cAMP, LANCE TR-FRET; AID 540295;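 active = inhibition above its plate's cutoff, the mean of tested wells on that plate plus 3 SD, cut at about 29% in these data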
# Target sequence (P32245 whole entry, looked up): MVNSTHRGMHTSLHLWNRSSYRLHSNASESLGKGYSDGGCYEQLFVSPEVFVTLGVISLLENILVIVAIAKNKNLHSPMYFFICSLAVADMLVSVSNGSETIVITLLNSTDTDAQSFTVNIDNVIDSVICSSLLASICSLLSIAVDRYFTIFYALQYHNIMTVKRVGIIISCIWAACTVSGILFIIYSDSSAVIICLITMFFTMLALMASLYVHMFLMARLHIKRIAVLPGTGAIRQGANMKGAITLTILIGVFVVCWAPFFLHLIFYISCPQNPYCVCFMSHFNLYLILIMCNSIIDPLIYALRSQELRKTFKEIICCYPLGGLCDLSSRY
#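 Assay system: U2OS-MC4R stable cell line; Also added: Melanotan II; Technique: Eu-cAMP/anti-cAMP TR-FRET, emission 671 nm; Times: 30-min compound, 1-h challenge, 1-h detection, room temperature.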
# GalR3 antagonist: antagonists of human GalR3; O60755; HEK293 GalR3-CNG cAMP membrane potential fluorescence; galR3 body fused to GalR1 C-terminus; inhibition, % at 3 µM; 0.44% of 360,000 active; AID 651719;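 active = inhibition above the screen-wide average plus 3 SD, cut at about 13% in these data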;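 note: forskolin and galanin both at EC90 stimulate the cells; cAMP rise reported by CNG channel membrane potential dye signal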
# Target sequence (O60755 1-299 limits assumed): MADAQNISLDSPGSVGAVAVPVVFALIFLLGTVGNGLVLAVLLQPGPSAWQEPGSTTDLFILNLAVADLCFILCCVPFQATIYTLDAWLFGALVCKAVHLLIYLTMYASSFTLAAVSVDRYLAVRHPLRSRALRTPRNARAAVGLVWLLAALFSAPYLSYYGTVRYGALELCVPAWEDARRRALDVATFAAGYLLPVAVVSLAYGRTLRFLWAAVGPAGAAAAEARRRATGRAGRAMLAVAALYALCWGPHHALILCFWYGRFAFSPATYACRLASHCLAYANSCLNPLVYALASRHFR
# Efflux pump mplx: blocks antifungal efflux pumps in multiplex yeast assay | inhibition, % at 10 µM | S. cerevisiae Candida pump triplex, Nile Red efflux | 0.44% of 330,000 active;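 active = plate passing quality check with inhibition over a set limit, or well fluorescence over plate mean plus 4 SD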;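 note: Nile Red retained in pooled yeast measured as flow cytometry median fluorescence; higher means more Nile Red kept so more efflux inhibition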
# Calb FLC: affects C. albicans growth with fluconazole; C. albicans CaCi-2 + fluconazole, Alamar Blue growth, 48 h; growth inhibition, % (no concentration beside the values); 0.57% of 300,000 active;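 active = growth inhibition above about 58% in most replicates, limit read from the data, passing the limit was not always enough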;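 note: all wells also contain fluconazole at 8 µg/ml as a sub-toxic cotreatment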
# MC4R ag barr: activates human MC4R beta-arrestin recruitment; U2OS MC4R beta-arrestin complementation, luminescence; percent of melanotan II response, DMSO zero; AID 540308; 0.98% of 360,000 active; P32245; activation, % at 8.9 µM;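 active = activation above a per-plate cutoff, the mean activation of sample wells on that plate plus 3 SD, cut at about 8% in these data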
# H9c2 TAG inh: triacylglycerol accumulation inhibition | H9c2 cells, Nile Red lipid (TAG) fluorescence; cells loaded with 200 µM oleic acid | inhibition, % at 12.5 µM | 0.66% of 230,000 active | AID 651582;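 active = pattern-corrected inhibition of lipid staining of at least 50% with the nuclear-stain viability signal not falling by more than 50%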
# Yeast cmpd fluor: compound fluorescence in yeast efflux pump counter-screen. fluorescence ratio to DMSO, % at 10 µM. AID 588517. S. cerevisiae AD/pABC3, flow cytometry. 4% of 1,700 active. shares compounds with Efflux pump mplx;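 active = fluorescence ratio to DMSO above its plate's cutoff, the plate mean ratio plus 5 SD, cut at about 210% in these data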;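 note: unstained yeast with no Nile Red so the signal is compound autofluorescence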
# Mdr1 pump inh: Candida Mdr1 efflux pump inhibition; shares compounds with Efflux pump mplx; S. cerevisiae AD/CaMDR1, Nile Red efflux, flow cytometry; inhibition, % at 10 µM; 1% of 1,700 active; in the data active = inhibition above about 26%;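 note: higher means more Nile Red retained so more efflux inhibition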
# CaCdr2 efflux inh: Candida Cdr2 efflux pump inhibition. 4% of 1,700 active. shares compounds with Efflux pump mplx. AID 588520. S. cerevisiae AD/CaCDR2, Nile Red retention, flow cytometry. Nile Red retention ratio vs DMSO, % at 10 µM; in the data active = Nile Red retention ratio vs DMSO above about 190%;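 note: higher ratio means more blocking of Cdr2 efflux of the dye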
# CaCdr1 efflux inh: inhibitors of Candida albicans Cdr1 efflux pump. AID 588522. inhibition, % at 10 µM. 1% of 1,700 active. shares compounds with Efflux pump mplx. S. cerevisiae AD/CaCDR1, Nile Red efflux, flow cytometry;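 active = inhibition above the screen-wide mean plus twice its standard deviation, cut at about 32% in these data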
# Hits are given with their value; n = inactive; u = inconclusive; x = not tested or not shown; + = active, no number. Shown are actives, neighbours in structure and some others; about 2.9% of the full set was active somewhere.
SMILES,MC4R antag cAMP,GalR3 antagonist,Efflux pump mplx,Calb FLC,MC4R ag barr,H9c2 TAG inh,Yeast cmpd fluor,Mdr1 pump inh,CaCdr2 efflux inh,CaCdr1 efflux inh
COC(=O)c1sc(NC(=O)c2c(-c3ccccc3)noc2C)nc1C,n,n,n,n,n,n,x,x,x,x
CC1CC(C)CN(S(=O)(=O)c2cc(C(=O)O)c(Cl)s2)C1 (configuration not stated),n,n,9.7,n,n,x,n,n,n,n
COc1ccc(OC)c(S(=O)(=O)Nc2ccc(O)c(Sc3ncn[nH]3)c2)c1,n,x,n,n,n,x,n,n,n,n
O=C(NC1CCCCC1)C(c1ccnc2ccccc12)n1c(=O)c(-c2ccccc2)nc2ccccc21 (configuration not stated),x,n,x,x,x,x,x,x,x,x
Cc1ccc(O)c(C(=O)CC(=O)c2ccccc2Cl)c1,n,n,0.6,108,n,n,n,n,n,n
CCN(CC)c1ccc(/C=C/c2ccc3ccc(OC)cc3[n+]2CC)cc1,n,n,16,105,n,x,+,n,n,n
O=C(NC1CCN(Cc2ccccc2)CC1)c1[nH]c(C(F)(F)F)nc1-c1ccccc1,x,n,x,x,x,x,x,x,x,x
Cc1cccc(NC(=O)Nc2ccc3c(c2)N(C)C(=O)CS3)n1,n,n,n,n,n,n,x,x,x,x
Cn1cnc([N+](=O)[O-])c1S(=O)(=O)Oc1ccc(Cl)cc1,n,n,x,x,n,n,x,x,x,x
CN(C)S(=O)(=O)c1ccc(N2CCCC2)c(C(=O)Nc2nc3c(ccc4ccccc43)s2)c1,n,n,1.9,n,n,x,n,n,n,n
Cc1nc(NS(=O)(=O)c2cccs2)c2c3c(sc2n1)CCC3,n,n,n,u,n,n,x,x,x,x
COc1ccc(S(=O)(=O)N2CCCCC2)cc1NC(=O)c1ccc(C)cc1,n,n,n,x,n,n,x,x,x,x
COc1ccc(-c2sc3cc(OC)ccc3c2-c2ccc(OCCN3CCOCC3)cc2)cc1,n,n,n,x,n,n,n,n,n,n
Cc1c(/C=N/NC(=O)c2cc(Br)ccc2O)c(=O)n(C)c(=O)n1C,n,n,0.5,n,n,x,n,n,n,n
N#CCSc1nc2c(sc(=S)n2Cc2ccco2)c(=O)n1-c1ccc(F)cc1,n,n,5.9,n,n,x,n,n,n,n
Cc1ccc(S(=O)(=O)Nc2ccc(-n3cnnn3)cc2)cc1,n,n,0.9,n,n,n,n,n,n,n
O=C(/C=C/c1ccc2c(c1)OCO2)NCCCN1CCOCC1,n,n,11.1,n,n,x,n,n,n,n
CCOC(=O)Cn1c(COc2ccccc2OC)[n+](C)c2ccccc21,n,n,n,n,n,n,x,x,x,x
CC(C)C(O)(C#CCN1CCCCC1)C(C)C,n,n,14,n,n,n,n,n,n,n
Cc1ccc(S(=O)(=O)Nc2ccc(O)c(Sc3ncn[nH]3)c2)cc1,n,n,2.0,n,n,n,n,n,n,n
C=CCNC(=S)N1CCN(c2ncc(C(F)(F)F)cc2Cl)CC1,n,n,n,n,n,n,x,x,x,x
CCc1nc2ccc(C(=O)Nc3cccc(OCC(=O)N(C)C)c3)cn2c1N(CC)CCOC,n,n,x,x,n,n,x,x,x,x
NC(=O)C1c2ccccc2Oc2ccccc21,n,n,4.9,n,n,x,n,n,n,n
N#CCCn1cc(/C=C(\C#N)c2nc3ccccc3s2)c(-c2ccc(F)cc2)n1,n,n,n,n,n,n,n,n,n,n
CCC(=O)N1CCC2(CC1)Oc1ccc(Cl)cc1C(=O)C21CC(c2cccnc2)=NO1 (configuration not stated),n,n,n,n,n,n,x,x,x,x
SMILES,MC4R antag cAMP,GalR3 antagonist,Efflux pump mplx,Calb FLC,MC4R ag barr,H9c2 TAG inh,Yeast cmpd fluor,Mdr1 pump inh,CaCdr2 efflux inh,CaCdr1 efflux inh
Cc1cc(NS(=O)(=O)c2ccc(NC(=O)C(CC(C)C)N3C(=O)c4ccccc4C3=O)cc2)nc(C)n1 (configuration not stated),n,n,0.9,n,n,n,n,n,n,n
Cc1noc(C)c1NC(=O)N(C)C[C@@H]1OCc2cnnn2CCCC(=O)N([C@@H](C)CO)C[C@@H]1C,n,n,x,x,n,n,x,x,x,x
COC(=O)N1C2CCCCC2=NN(c2ccccc2)N1C(=O)OC (configuration not stated),x,n,x,x,x,x,x,x,x,x
CCCSc1nnc(NC(=O)Nc2ccccc2)s1,n,n,15,n,n,x,n,n,n,n
CSc1ccc(NS(=O)(=O)c2ccc(-n3cnnn3)cc2)cc1,n,n,n,n,n,n,x,x,x,x
COc1ccc(C(CCN2CCOCC2)c2c(OC)cc(OC)c3c(-c4ccccc4)cc(=O)oc23)cc1 (configuration not stated),n,n,1.6,x,n,n,n,n,n,n
Cc1nn(C)c(C)c1/C=N/NC(=O)CCn1cc([N+](=O)[O-])cn1,n,n,14,n,n,x,n,n,n,n
COc1ccc(NC(=O)CSc2nnc(Cc3cccn3C)n2-c2ccc(C)cc2)cc1OC,n,n,6.7,n,n,x,n,n,n,n
CCSc1cc(N2CCCC2)nc(-c2ccc(F)cc2)n1,n,n,n,n,n,x,n,n,n,n
OC(c1ccc(Cl)cc1)c1ncc(-c2ccccc2Cl)[nH]1 (configuration not stated),n,n,x,x,n,n,x,x,x,x
CCCN1C(=O)c2ccccc2NC1c1ccc(Cl)c(Cl)c1 (configuration not stated),n,n,n,n,n,x,x,x,x,x
COC(=O)[C@]12CCCCC=C1N(CCc1ccc(OC)c(OC)c1)C(=O)[C@H](CC(=O)NCc1cccc3ccccc13)C2,x,n,x,x,x,x,x,x,x,x
Cc1ccnc(SCc2cn3c(C)cccc3n2)n1,n,n,1.1,n,n,n,n,n,n,n
COc1cc(-c2cc(C(=O)Nc3ccc(O)cc3)c3ccccc3n2)cc(OC)c1OC,n,n,n,n,n,n,n,n,n,n
O=C(CSc1ccc(-c2ccccc2)nn1)NC1CCCCC1,n,n,5.7,n,n,n,n,n,n,n
